Laboratory results as given in ChEMBL document CHEMBL5252546, “Salutaxel, a Conjugate of Docetaxel and a Muramyl Dipeptide (MDP) Analogue, Acts as Multifunctional Prodrug That Inhibits Tumor Growth and Metastasis” (J Med Chem, 2018).
Calls of active or inactive are those of the source. The calls are words filed in the database; no cut-off is given here.

Columns and labels:
[1] = Plasma protein binding in human plasma incubated for 4 hrs; type: ADME, cell-free; settings: read-out: PPB (converted)
[2] = Volume of distribution at steady state in female Beagle dog at 2 mg/kg,iv measured upto 24 hrs; type: ADME, organism-based, Canis lupus familiaris; settings: in vivo, read-out: Vdss
[3] = Half life in female rat at 8 mg/kg,iv measured upto 24 hrs; type: ADME, organism-based; settings: in vivo
[4] = Half life in rat at 4 mg/kg,iv measured upto 24 hrs; type: ADME, organism-based; settings: in vivo
[5] = MRT (0 to infinity) in female rat at 4 mg/kg,iv measured upto 24 hrs; type: ADME, organism-based; settings: in vivo
[6] = MRT (0 to infinity) in rat at 4 mg/kg,iv measured upto 24 hrs; type: ADME, organism-based; settings: in vivo
[7] = AUC (0-infinity) in female rat at 8 mg/kg,iv measured upto 24 hrs; type: ADME, organism-based; design: dose 8 mg/kg, time < 24 hrs, route iv; settings: in vivo
In short: (§1)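 Single iv dose: rats 2, 4 or 8 mg/kg by intravenous injection; Beagle dogs 1, 2 or 4 mg/kg by intravenous infusion. Plasma concentration–time data were analysed by sex and pooled. Reported parameters: Cmax, Tmax, AUC0−t, AUC0−∞, MRT0−∞, t1/2, CL, Vss, given as mean ± SD.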

[8] = AUC (0-infinity) in female rat at 4 mg/kg,iv measured upto 24 hrs; type: ADME, organism-based; design: time < 24 hrs, dose 4 mg/kg, route iv; settings: in vivo; in short: as §1
[9] = AUC (0-t) in male Beagle dog at 1 mg/kg,iv measured upto 24 hrs; type: ADME, organism-based, Canis lupus familiaris; design: dose 1 mg/kg, time < 24 hrs, route iv; settings: in vivo; in short: as §1
[10] = Tmax in male rat at 2 mg/kg,iv measured upto 24 hrs; type: ADME, organism-based; settings: in vivo
[11] = Tmax in female rat at 2 mg/kg,iv measured upto 24 hrs; type: ADME, organism-based; settings: in vivo
[12] = Tmax in rat at 4 mg/kg,iv measured upto 24 hrs; type: ADME, organism-based; settings: in vivo
[13] = Tmax in male Beagle dog at 4 mg/kg,iv measured upto 24 hrs; type: ADME, organism-based, Canis lupus familiaris; settings: in vivo
[14] = Cmax in rat at 4 mg/kg,iv measured upto 24 hrs; type: ADME, organism-based; design: dose 4 mg/kg, time < 24 hrs, route iv; settings: in vivo
In short: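 Rats were given a single iv injection at 2, 4 or 8 mg/kg. Plasma parent drug and released docetaxel were followed over time. Cmax, Tmax, AUC, MRT, t1/2, CL and Vss were reported for males, females and all animals combined.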

4T1 [15] = assay: Antitumor activity against mouse 4T1 cells xenografted with BALB/c mouse assessed as inhibition of tumor growth at 10 mg/kg,iv administrated once per week for 4 weeks; type: functional; settings: 4T1, 672 h
In short: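 4T1 cells injected into the mammary fat pad of BALB/c mice; iv saline vehicle or 5, 10 or 20 mg/kg once weekly for 4 weeks; body weight, tumour volume, tumour weight, lung metastatic nodule count and metastasis score recorded; n = 10, mean ± SEM, ANOVA and Student's t test.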

Cytochrome P450 2C9 = Cytochrome P450 2C9 (Homo sapiens, UniProt P11712); assay: Inhibition of CYP2C9 in human liver microsomes using probe substrate at 0.1 to 100 uM in presence of NADPH; type: ADME, Microsome; settings: dose 0.1-100 µM
Chain of Cytochrome P450 2C9 (P11712 whole entry): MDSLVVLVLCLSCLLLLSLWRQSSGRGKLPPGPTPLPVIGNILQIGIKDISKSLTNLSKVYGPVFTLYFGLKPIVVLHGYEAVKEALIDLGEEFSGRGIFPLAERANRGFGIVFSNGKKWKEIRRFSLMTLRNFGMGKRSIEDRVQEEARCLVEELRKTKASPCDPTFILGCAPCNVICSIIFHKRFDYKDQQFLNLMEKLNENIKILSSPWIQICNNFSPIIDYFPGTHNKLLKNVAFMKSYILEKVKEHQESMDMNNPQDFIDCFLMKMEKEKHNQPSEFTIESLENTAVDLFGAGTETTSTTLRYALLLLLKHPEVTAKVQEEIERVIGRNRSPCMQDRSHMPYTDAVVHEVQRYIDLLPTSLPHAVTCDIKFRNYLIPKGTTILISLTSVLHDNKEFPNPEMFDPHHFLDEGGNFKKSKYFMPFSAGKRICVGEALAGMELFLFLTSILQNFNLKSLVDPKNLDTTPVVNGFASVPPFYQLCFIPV

Cytochrome P450 2C8 = Cytochrome P450 2C8 (Homo sapiens, UniProt P10632); assay: Inhibition of CYP2C8 in human liver microsomes using probe substrate in presence of NADPH; type: ADME, Microsome
Chain of Cytochrome P450 2C8 (P10632 whole entry): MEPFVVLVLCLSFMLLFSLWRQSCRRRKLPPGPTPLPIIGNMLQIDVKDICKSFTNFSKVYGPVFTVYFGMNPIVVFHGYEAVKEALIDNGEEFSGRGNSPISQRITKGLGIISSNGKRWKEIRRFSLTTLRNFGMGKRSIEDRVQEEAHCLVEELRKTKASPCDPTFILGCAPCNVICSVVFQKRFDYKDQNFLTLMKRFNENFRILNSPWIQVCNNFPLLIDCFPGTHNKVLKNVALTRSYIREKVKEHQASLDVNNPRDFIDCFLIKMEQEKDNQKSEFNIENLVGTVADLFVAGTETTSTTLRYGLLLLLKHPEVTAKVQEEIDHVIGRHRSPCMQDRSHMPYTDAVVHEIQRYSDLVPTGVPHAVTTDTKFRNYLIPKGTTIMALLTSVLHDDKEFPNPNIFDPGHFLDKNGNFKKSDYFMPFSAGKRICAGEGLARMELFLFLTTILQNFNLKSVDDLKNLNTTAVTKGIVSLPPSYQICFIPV

[16] = Toxicity in HaM/ICR mouse assessed as effect on motor coordination at 5 to 20 mg/kg,iv; type: organism-based; settings: in vivo, dose 5-20 mg/kg
[17] = Drug metabolism in monkey hepatocytes assessed as docetaxel metabolite formation at 20 uM incubated for 180 mins; type: ADME, cell-based, Macaca mulatta, Hepatocyte; settings: rhesus monkey, 3 h
MDA-MB-435 = assay: Antiproliferative activity against human MDA-MB-435 cells assessed inhibition of cell growth incubated for 72 hrs by SRB assay; type: functional, cell-based; settings: MDA-MB-435, 72 h
[18] = Toxicity in male Sprague-Dawley rat assessed as maximal non-toxic dose at iv administration; type: organism-based; settings: in vivo, read-out: MNTD
[19] = MRT in mouse plasma implanted with mouse 4T1 cells at 5.7 mg/kg,iv measured upto 72 hrs; type: ADME, organism-based
[20] = Half life in mouse tumor implanted with mouse 4T1 cells at 5.7 mg/kg,iv measured upto 72 hrs; type: ADME, organism-based, Neoplasm
4T1 [21] = assay: Antitumor activity against mouse 4T1 cells implanted in BALB/c mouse assessed as decrease in tumor MMP9 expression level at 5.7 mg/kg,iv administrated once per week for 4 weeks in presence of compound 5b by western blot assay; type: functional, organism-based
In short: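 Tumour-bearing BALB/c mice (4T1 cells into mammary fat pad) given iv saline vehicle or test agents once weekly for 4 weeks. Tumours excised and probed by western blot for MMP9, MMP2 and NOD1, β-actin as loading control. Bands averaged over five mice per group; representative of two independent experiments.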

[22] = Toxicity in BALB/c mouse xenografted with human NCI-H1975 cells assessed as side effects at 5.7 mg/kg,iv administrated once per week for 3 weeks; type: organism-based; settings: in vivo, 504 h
In short: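 Nude BALB/c nu/nu mice received subcutaneous human tumour cells into the right flank. Dosing started at mean tumour volume of 100–120 mm3, iv once weekly for 3 weeks; the taxane arm was an equimolar control. Body weight and overt side effects were monitored. Mean ± SEM, n = 8.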

4T1 [23] = assay: Antitumor activity against mouse 4T1 cells xenografted with BALB/c mouse assessed as inhibition of tumor growth at 5.7 mg/kg,iv in presence of compound 5b administrated once per week for 4 weeks; type: functional; settings: 4T1, 672 h
In short: (§2)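 4T1 cells injected into mammary fat pads of BALB/c mice. Dosing iv once per week for 4 weeks, saline vehicle; single-agent arms were given alone or with the peptide component (5b or 6). Endpoints were body weight, tumour volume, tumour weight, lung metastatic nodule count and lung metastasis score. Mean ± SEM, n = 10; ANOVA and Student's t test.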

4T1 [24] = assay: Antitumor activity against mouse 4T1 cells xenografted with BALB/c mouse assessed as decrease in tumor volume at 5.7 mg/kg,iv administrated once per week for 4 weeks; type: functional, organism-based; in short: as §2
4T1 [25] = assay: Antitumor activity against mouse 4T1 cells implanted in BALB/c mouse assessed as decrease in serum IL-6 level at 5.7 mg/kg,iv administrated once per week for 4 weeks in presence of MDA-205 by ELISA; type: functional, organism-based
4T1 [26] = assay: Antitumor activity against mouse 4T1 cells implanted in BALB/c mouse assessed as decrease in spleen MMP2 expression level at 5.7 mg/kg,iv administrated once per week for 4 weeks by western blot assay; type: functional, organism-based
In short: (§3)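 4T1 cells injected into mammary fat pads of BALB/c mice. Saline vehicle or test article given iv once weekly for 4 weeks. Spleen, lung and tumor lysates immunoblotted for MMP2/MMP9 with β-actin as loading control. Bands averaged over five mice per group, representative of two independent experiments.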

4T1 [27] = assay: Antitumor activity against mouse 4T1 cells implanted in BALB/c mouse assessed as decrease in lung MMP2 expression level at 5.7 mg/kg,iv administrated once per week for 4 weeks by western blot assay; type: functional, organism-based; in short: as §3
4T1 [28] = assay: Antitumor activity against mouse 4T1 cells implanted in BALB/c mouse assessed as decrease in tumor MMP9 expression level at 5.7 mg/kg,iv administrated once per week for 4 weeks by western blot assay; type: functional, organism-based; in short: as §3
4T1 [29] = assay: Antitumor activity against mouse 4T1 cells implanted in BALB/c mouse assessed as decrease in lung metastasis at 5.7 mg/kg,iv administrated once per week for 4 weeks in presence of compound 5b by H and E staining based assay; type: functional, organism-based
In short: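 BALB/c mice bearing orthotopic mammary fat pad 4T1 tumors, dosed iv weekly for 4 weeks with saline vehicle as control. Lung sections stained with hematoxylin and eosin and examined by light microscopy at 40× for metastasis, inflammatory infiltration and alveolar wall thickening.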

CC(=O)O[C@@]12CO[C@@H]1C[C@H](O)[C@@]1(C)C(=O)[C@H](O)C3=C(C)[C@@H](OC(=O)[C@H](OC(=O)CCC(=O)NCCCC[C@H](NC(=O)CC[C@@H](NC(=O)[C@H](C)NC(=O)/C=C/c4ccc(F)cc4Cl)C(N)=O)C(=O)O)[C@@H](NC(=O)OC(C)(C)C)c4ccccc4)C[C@@](O)([C@@H](OC(=O)c4ccccc4)[C@H]21)C3(C)C
fraction unbound at 4 h [1]: 0.007
Vd [2]: 0.077 L/kg
half-life [3]: 15.2 min
half-life [4]: 10.6 min
MRT inf [5]: 15.7 min
MRT inf [6]: 19.1 min
AUC(0-inf) [7]: 39400 ng·h/mL
AUC(0-inf) [8]: 13000 ng·h/mL
AUC(0-t) at 24 h [9]: 1590 ng·h/mL
Tmax [10]: 4.98 min
Tmax [11]: 4.98 min
Tmax [12]: 4.98 min
Tmax [13]: 30 min
Cmax [14]: 34200 ng/mL
inhibition in vivo at 10 mg/kg (4T1 [15]): 37%
inhibition (INH) (Cytochrome P450 2C9): Not Active
IC50 (Cytochrome P450 2C8): 9.97 µM
Activity [16]: Non-Toxic
Drug metabolism [17]: Metabolite_Detected
IC50 (MDA-MB-435): 0.0163 µM
NOAEL [18]: 4 mg/kg

CC(=O)O[C@@]12CO[C@@H]1C[C@H](O)[C@@]1(C)C(=O)[C@H](O)C3=C(C)[C@@H](OC(=O)[C@H](O)[C@@H](NC(=O)OC(C)(C)C)c4ccccc4)C[C@@](O)([C@@H](OC(=O)c4ccccc4)[C@H]21)C3(C)C [DOCETAXEL ANHYDROUS]
MRT [19]: 137 min
half-life [20]: 49.1 h
Activity (4T1 [21]): inactive
Activity [22]: Non-Toxic
inhibition in vivo at 5.7 mg/kg (4T1 [23]): 14.4%
Activity (4T1 [24]): Active
Activity (4T1 [25]): Active
Activity (4T1 [26]): inactive
Activity (4T1 [27]): inactive
Activity (4T1 [28]): inactive
Activity (4T1 [29]): Active
